# In ChEMBL document CHEMBL2146464, “Structure-activity relationship study of nitrosopyrimidines acting as antifungal agents” (Bioorg Med Chem, 2012):
# The source made the active and inactive calls. The rule behind the calls is not given here.
# How the values were obtained:
# Cryptococcus neoformans [1] = assay: Fungicidal activity against Cryptococcus neoformans ATCC 32264 at 0.98 to 250 ug/mL after 48 hrs by agar plate dilution method; type: functional, organism-based
# Procedure, shortened: (§1)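 MFC: after the microdilution MIC, material from each clear well was plated onto RPMI-1640 agar buffered with MOPS. Plates incubated at 30 °C and read after 48 h. MFC is the lowest concentration giving total inhibition of visible growth.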
# Cryptococcus neoformans [2] = assay: Antifungal activity against Cryptococcus neoformans ATCC 32264 assessed as growth inhibition at 7.8 ug/mL after 48 hrs by microplate reader analysis; type: functional; conditions: ATCC 32264, 48 h, read-out: GI
# Procedure, shortened: (§2)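 Microplate growth-inhibition assay in RPMI-1640, compound at final 250–0.98 µg/mL (DMSO ≤1%). Inoculum 1–5 × 10³ CFU/mL. Sterility and DMSO growth controls included. Percent inhibition is computed from blank-corrected OD relative to the growth control, tested in duplicate.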
# Cryptococcus neoformans [3] = assay: Antifungal activity against Cryptococcus neoformans ATCC 32264 assessed as growth inhibition at 15.6 ug/mL after 48 hrs by microplate reader analysis; type: functional; conditions: ATCC 32264, 48 h, read-out: GI; procedure, shortened: as §2
# Cryptococcus neoformans [4] = assay: Antifungal activity against Cryptococcus neoformans ATCC 32264 assessed as growth inhibition at 125 ug/mL after 48 hrs by microplate reader analysis; type: functional; conditions: ATCC 32264, 48 h, read-out: GI; procedure, shortened: as §2
# Candida tropicalis [5] = assay: Antifungal activity against Candida tropicalis assessed as growth inhibition at 7.8 ug/mL by microplate reader analysis; type: functional; conditions: read-out: GI
# Candida albicans [6] = assay: Fungicidal activity against Candida albicans ATCC 10231 at 0.98 to 250 ug/mL after 48 hrs by agar plate dilution method; type: functional, organism-based; procedure, shortened: as §1
# [7] = Acute toxicity in bony fish assessed as mortality at 3 ug/mL after 96 hrs; conditions: actinopterygii; read-out: Activity
# Procedure, shortened: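 Guppy (Poecilia reticulata) acute static exposure: 10 fish per concentration in 2 L wide-mouthed jars holding the test solution. Compounds were added from […] to give the final concentrations. Dead fish were counted and removed every 24 h, with general condition noted; percentage mortality was scored at 96 h. Two experiments, each in triplicate.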
# Candida albicans [8] = assay: Antifungal activity against Candida albicans ATCC 10231 assessed as growth inhibition at 7.8 ug/mL after 24 hrs by microplate reader analysis; type: functional; conditions: ATCC 10231, 24 h, read-out: GI
# Procedure, shortened: (§3)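 96-well RPMI-1640 wells with compound at final 250–0.98 µg/mL (DMSO ≤1%). Inoculum 100 µL, 1–5 × 10³ CFU/mL, 200 µL final. Each well includes growth (DMSO, no compound) and sterility controls. % inhibition = 100 − (CTW−SCW)/(GCW−SCW) × 100, run in duplicate.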
# Aspergillus fumigatus = assay: Antifungal activity against Aspergillus fumigatus ATCC 26934 at 0.98 to 250 ug/mL by NCCLS broth microdilution method; type: functional, organism-based
# Procedure, shortened: (§4)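 MIC by broth microdilution per NCCLS M27-A3/M38-A2 in RPMI-1640 buffered to pH 7.0 with MOPS. Twofold dilutions from 250–0.98 µg/mL, final DMSO ≤1%. Inoculum 1–5 × 10³ CFU/mL. Incubated in a moist dark chamber, 30 °C for Aspergillus and 28–30 °C for dermatophytes. Read visually when control growth allowed. Endpoint is the lowest concentration giving total inhibition of visible growth (MIC100).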
# Candida tropicalis [9] = assay: Fungicidal activity against Candida tropicalis at 0.98 to 250 ug/mL after 48 hrs by agar plate dilution method; type: functional, organism-based; procedure, shortened: as §1
# Candida albicans [10] = assay: Antifungal activity against Candida albicans ATCC 10231 assessed as growth inhibition at 31.25 ug/mL after 24 hrs by microplate reader analysis; type: functional; conditions: ATCC 10231, 24 h, read-out: GI; procedure, shortened: as §3
# Cryptococcus neoformans [11] = assay: Antifungal activity against Cryptococcus neoformans ATCC 32264 assessed as growth inhibition at 31.25 ug/mL after 48 hrs by microplate reader analysis; type: functional; conditions: ATCC 32264, 48 h, read-out: GI; procedure, shortened: as §2
# Candida tropicalis [12] = assay: Antifungal activity against Candida tropicalis after 48 hrs by NCCLS broth microdilution method; type: functional; conditions: read-out: MIC100
# Procedure, shortened: (§5)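 Yeast MIC by NCCLS M27-A3 broth microdilution in RPMI-1640 buffered to pH 7.0 with MOPS. Twofold dilutions of 250–0.98 µg/mL, final DMSO ≤1%. Inoculum 1–5 × 10³ CFU/mL. Incubated at 30 °C in a moist dark chamber. Read visually at 48 h. MIC100 is the lowest concentration with no visible growth versus drug-free control.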
# [13] = system: Trichophyton mentagrophytes; assay: Antifungal activity against Trichophyton mentagrophytes ATCC 9972 at 0.98 to 250 ug/mL by NCCLS broth microdilution method; type: functional, organism-based; procedure, shortened: as §4
# Candida albicans [14] = assay: Antifungal activity against Candida albicans ATCC 10231 after 24 hrs by microplate reader analysis; type: functional; conditions: ATCC 10231, 24 h; procedure, shortened: as §3
# Candida albicans [15] = assay: Antifungal activity against Candida albicans ATCC 10231 after 48 hrs by NCCLS broth microdilution method; type: functional; conditions: ATCC 10231, 48 h, read-out: MIC100; procedure, shortened: as §5
# Candida albicans [16] = assay: Antifungal activity against Candida albicans ATCC 10231 assessed as growth inhibition at 250 ug/mL after 24 hrs by microplate reader analysis; type: functional; conditions: ATCC 10231, 24 h, read-out: GI; procedure, shortened: as §3
# Candida albicans [17] = assay: Antifungal activity against Candida albicans ATCC 10231 assessed as growth inhibition at 15.6 ug/mL after 24 hrs by microplate reader analysis; type: functional; conditions: ATCC 10231, 24 h, read-out: GI; procedure, shortened: as §3
# Candida tropicalis [18] = assay: Antifungal activity against Candida tropicalis assessed as growth inhibition at 250 ug/mL by microplate reader analysis; type: functional; conditions: read-out: GI
# Cryptococcus neoformans [19] = assay: Antifungal activity against Cryptococcus neoformans ATCC 32264 after 48 hrs by NCCLS broth microdilution method; type: functional; conditions: ATCC 32264, 48 h, read-out: MIC100; procedure, shortened: as §5
# Nannizzia gypsea = assay: Antifungal activity against Microsporum gypseum CCC 115 at 0.98 to 250 ug/mL by NCCLS broth microdilution method; type: functional, organism-based; procedure, shortened: as §4
# Cryptococcus neoformans [20] = assay: Antifungal activity against Cryptococcus neoformans ATCC 32264 assessed as growth inhibition at 3.9 ug/mL after 48 hrs by microplate reader analysis; type: functional; conditions: ATCC 32264, 48 h, read-out: GI; procedure, shortened: as §2
# Candida tropicalis [21] = assay: Antifungal activity against Candida tropicalis assessed as growth inhibition at 125 ug/mL by microplate reader analysis; type: functional; conditions: read-out: GI
# Candida tropicalis [22] = assay: Antifungal activity against Candida tropicalis assessed as growth inhibition at 3.9 ug/mL by microplate reader analysis; type: functional; conditions: read-out: GI
# Cryptococcus neoformans [23] = assay: Antifungal activity against Cryptococcus neoformans ATCC 32264 assessed as growth inhibition at 62.5 ug/mL after 48 hrs by microplate reader analysis; type: functional; conditions: ATCC 32264, 48 h, read-out: GI; procedure, shortened: as §2
# Cryptococcus neoformans [24] = assay: Antifungal activity against Cryptococcus neoformans ATCC 32264 after 48 hrs by microplate reader analysis; type: functional; conditions: ATCC 32264, 48 h; procedure, shortened: as §2
# Trichophyton rubrum = assay: Antifungal activity against Trichophyton rubrum CCC 110 at 0.98 to 250 ug/mL by NCCLS broth microdilution method; type: functional, organism-based; procedure, shortened: as §4
# Candida tropicalis [25] = assay: Antifungal activity against Candida tropicalis assessed as growth inhibition at 15.6 ug/mL by microplate reader analysis; type: functional; conditions: read-out: GI
# Candida albicans [26] = assay: Antifungal activity against Candida albicans ATCC 10231 assessed as growth inhibition at 62.5 ug/mL after 24 hrs by microplate reader analysis; type: functional; conditions: ATCC 10231, 24 h, read-out: GI; procedure, shortened: as §3
# Candida albicans [27] = assay: Antifungal activity against Candida albicans ATCC 10231 assessed as growth inhibition at 125 ug/mL after 24 hrs by microplate reader analysis; type: functional; conditions: ATCC 10231, 24 h, read-out: GI; procedure, shortened: as §3
# Aspergillus niger = assay: Antifungal activity against Aspergillus niger ATCC 9029 at 0.98 to 250 ug/mL by NCCLS broth microdilution method; type: functional, organism-based; procedure, shortened: as §4
# Candida tropicalis [28] = assay: Antifungal activity against Candida tropicalis assessed as growth inhibition at 31.25 ug/mL by microplate reader analysis; type: functional; conditions: read-out: GI
# Aspergillus flavus = assay: Antifungal activity against Aspergillus flavus ATCC 9170 at 0.98 to 250 ug/mL by NCCLS broth microdilution method; type: functional, organism-based; procedure, shortened: as §4
# Candida tropicalis [29] = assay: Antifungal activity against Candida tropicalis by microplate reader analysis; type: functional
# Candida tropicalis [30] = assay: Antifungal activity against Candida tropicalis assessed as growth inhibition at 62.5 ug/mL by microplate reader analysis; type: functional; conditions: read-out: GI
# Candida albicans [31] = assay: Antifungal activity against Candida albicans ATCC 10231 assessed as growth inhibition at 3.9 ug/mL after 24 hrs by microplate reader analysis; type: functional; conditions: ATCC 10231, 24 h, read-out: GI; procedure, shortened: as §3
# Cryptococcus neoformans [32] = assay: Antifungal activity against Cryptococcus neoformans ATCC 32264 assessed as growth inhibition at 250 ug/mL after 48 hrs by microplate reader analysis; type: functional; conditions: ATCC 32264, 48 h, read-out: GI; procedure, shortened: as §2
smiles,measurement,setting,value
COc1nc(N)nc2c1ncn2C12CC3CC(CC(C3)C1)C2,Activity,Cryptococcus neoformans [1],inactive
same,inhibition of growth at 7.8 µg/mL,Cryptococcus neoformans [2],9.5%
same,inhibition of growth at 15.6 µg/mL,Cryptococcus neoformans [3],39.2%
same,inhibition of growth at 125 µg/mL,Cryptococcus neoformans [4],88%
same,inhibition of growth at 7.8 µg/mL,Candida tropicalis [5],34.5%
same,Activity,Candida albicans [6],inactive
same,"mortality at 96 h, 3 ug/mL",[7],0%
same,inhibition of growth at 7.8 µg/mL,Candida albicans [8],23.2%
same,Activity,Aspergillus fumigatus,inactive
same,Activity,Candida tropicalis [9],inactive
same,inhibition of growth at 31.25 µg/mL,Candida albicans [10],38.9%
same,inhibition of growth at 31.25 µg/mL,Cryptococcus neoformans [11],56.9%
same,MIC,Candida tropicalis [12],250 µg/mL
same,Activity,[13],inactive
same,MIC50,Candida albicans [14],62.5 µg/mL
same,MIC,Candida albicans [15],250 µg/mL
same,inhibition of growth at 250 µg/mL,Candida albicans [16],100%
same,inhibition of growth at 15.6 µg/mL,Candida albicans [17],34.3%
same,inhibition of growth at 250 µg/mL,Candida tropicalis [18],100%
same,MIC,Cryptococcus neoformans [19],250 µg/mL
same,Activity,Nannizzia gypsea,inactive
same,inhibition of growth at 3.9 µg/mL,Cryptococcus neoformans [20],0%
same,inhibition of growth at 125 µg/mL,Candida tropicalis [21],81.2%
same,inhibition of growth at 3.9 µg/mL,Candida tropicalis [22],36.4%
same,inhibition of growth at 62.5 µg/mL,Cryptococcus neoformans [23],51.1%
same,MIC50,Cryptococcus neoformans [24],31.2 µg/mL
same,Activity,Trichophyton rubrum,inactive
same,inhibition of growth at 15.6 µg/mL,Candida tropicalis [25],41.5%
same,inhibition of growth at 62.5 µg/mL,Candida albicans [26],43.4%
same,inhibition of growth at 125 µg/mL,Candida albicans [27],86.8%
same,Activity,Aspergillus niger,inactive
same,inhibition of growth at 31.25 µg/mL,Candida tropicalis [28],47.3%
same,Activity,Aspergillus flavus,inactive
same,MIC50,Candida tropicalis [29],62.5 µg/mL
same,inhibition of growth at 62.5 µg/mL,Candida tropicalis [30],53.3%
same,inhibition of growth at 3.9 µg/mL,Candida albicans [31],29.3%
same,inhibition of growth at 250 µg/mL,Cryptococcus neoformans [32],100%
